ChEMBL document CHEMBL4371057, “Hydroxamic Acid Inhibitors Provide Cross-Species Inhibition of Plasmodium M1 and M17 Aminopeptidases” (J Med Chem, 2019)
The source made the active and inactive calls. No cut-off for these calls is given here.

Legend:
[1] = system: Insulin-regulated aminopeptidase (Homo sapiens); experiment: Inhibition of human IRAP at <200 uM preincubated for 10 mins followed by L-leucine-7-amido-4-methylcoumarin addition by fluorescence assay
[2] = target: Neutrophil collagenase (Homo sapiens) (UniProt P22894); experiment: Inhibition of MMP8 (unknown origin) preincubated for 1 hr followed by (QF)-24 substrate addition measured at 1 min time interval for 1 hr by fluorescence assay
Procedure, shortened: (§1)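 MMPs were activated with 1 mM 4-aminophenylmercuric acetate (50 mM HEPES, 150 mM NaCl, 5 mM CaCl2, pH 7.0, 1 h, rt). 1 μM QF24 was added at 37 °C and read at 320/405 nm every minute for 1 h. IC50 from a four-parameter Hill fit; three independent experiments.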

[3] = Cytotoxicity against HEK293 cells after 72 hrs by resazurin dye based assay; assay type: cell-based; settings: human
Procedure, shortened: (§2)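 HEK293 cells kept in DMEM with 10% FBS. Exposed to compounds for 72 h at 37 °C, 5% CO2, using the same dilution scheme as the parasite assay (top 40 μM). Medium then replaced with 44 μM resazurin, and fluorescence (530/595 nm) read after 5–6 h.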

[4] = target: T1, Matrilysin (Homo sapiens) (UniProt P09237); experiment: Inhibition of MMP7 (unknown origin) preincubated for 1 hr followed by (QF)-24 substrate addition measured at 1 min time interval for 1 hr by fluorescence assay
T1 sequence (whole entry): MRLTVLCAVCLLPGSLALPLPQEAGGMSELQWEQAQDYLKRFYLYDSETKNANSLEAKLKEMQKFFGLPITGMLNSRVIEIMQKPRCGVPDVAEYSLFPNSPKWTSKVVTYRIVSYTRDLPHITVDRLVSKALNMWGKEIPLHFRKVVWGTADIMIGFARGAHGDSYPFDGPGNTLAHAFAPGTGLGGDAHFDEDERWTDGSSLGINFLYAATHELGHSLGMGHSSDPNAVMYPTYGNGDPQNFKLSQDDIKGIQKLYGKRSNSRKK
Procedure, shortened: as §1

[5] = Inhibition of Plasmodium vivax C-terminal His6-tagged M1 aminopeptidase (195 to 1097 residues) expressed in Escherichia coli BL21(DE3) preincubated for 20 mins followed by L-leucine-7-amido-4-methylcoumarin addition by Morrison equation analysis
Procedure, shortened: (§3)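 Recombinant enzymes (Ni-NTA then size exclusion) were preincubated 20 min with inhibitor in 100 mM Tris-HCl pH 8.0, with 2 mM CoCl2 for Pf-M17 and 1 mM for Pv-M17. Leu-AMC substrate: 20 μM (Pf-M1), 40 μM (Pv-M1), 10 μM (both M17). Read at 37 °C, 355/460 nm, to steady-state velocity. Ki from a Morrison tight-binding fit; biological triplicate from three protein preparations.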

[6] = Inhibition of Plasmodium vivax C-terminal His6-tagged M17 aminopeptidase (203 to 621 residues) expressed in Escherichia coli BL21(DE3) preincubated for 20 mins followed by L-leucine-7-amido-4-methylcoumarin addition by Morrison equation analysis
Procedure, shortened: as §3

[7] = Selectivity ratio of Ki for Plasmodium falciparum C-terminal His6-tagged M1 aminopeptidase (195 to 1085 residues) expressed in Escherichia coli BL21(DE3) to Ki for Plasmodium vivax C-terminal His6-tagged M1 aminopeptidase (195 to 1097 residues) expressed in Escherichia coli BL21(DE3)
Aminopeptidase N = Aminopeptidase N (Homo sapiens, UniProt P15144); experiment: Inhibition of human APN expressed in HEK293 cells preincubated for 10 mins followed by L-leucine-7-amido-4-methylcoumarin addition by fluorescence assay
[8] = target: 72 kDa type IV collagenase (Homo sapiens, UniProt P08253); experiment: Inhibition of MMP2 (unknown origin) preincubated for 1 hr followed by (QF)-24 substrate addition measured at 1 min time interval for 1 hr by fluorescence assay
[9] = Growth inhibition of HEK293 cells at 10 uM after 72 hrs by resazurin dye based assay relative to control; assay type: cell-based; settings: human, read-out: GI
Procedure, shortened: as §2

[10] = Growth inhibition of HEK293 cells at 40 uM after 72 hrs by resazurin dye based assay relative to control; assay type: cell-based; settings: human, read-out: GI
Procedure, shortened: as §2

[11] = target: Matrix metalloproteinase-9 (Homo sapiens, UniProt P14780); experiment: Inhibition of MMP9 (unknown origin) preincubated for 1 hr followed by (QF)-24 substrate addition measured at 1 min time interval for 1 hr by fluorescence assay
Plasmodium falciparum [12] = experiment: Antimalarial activity against Plasmodium falciparum 3D7 after 72 hrs by DAPI staining-based confocal imaging analysis; assay type: functional, organism-based; settings: 3D7, 72 h
Procedure, shortened: (§4)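 Exposed to a 16-point dose series (40 μM to 0.4 nM final, 0.4% DMSO) for 72 h at 37 °C in 90% N2/5% CO2/5% O2. DAPI-stained and imaged confocally. Two biological replicates, each with two technical repeats.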

Plasmodium falciparum [13] = experiment: Antimalarial activity against Plasmodium falciparum Dd2 after 72 hrs by DAPI staining-based confocal imaging analysis; assay type: functional, organism-based; settings: Plasmodium falciparum, Dd2, 72 h; read-out: IC50
Procedure, shortened: as §4

[14] = Inhibition of Plasmodium falciparum C-terminal His6-tagged M17 aminopeptidase (85 to 605 residues) expressed in Escherichia coli BL21(DE3) preincubated for 20 mins followed by L-leucine-7-amido-4-methylcoumarin addition by Morrison equation analysis
Procedure, shortened: as §3

[15] = Inhibition of Plasmodium falciparum C-terminal His6-tagged M1 aminopeptidase (195 to 1085 residues) expressed in Escherichia coli BL21(DE3) preincubated for 20 mins followed by L-leucine-7-amido-4-methylcoumarin addition by Morrison equation analysis
Procedure, shortened: as §3

[16] = Selectivity index, ratio of CC50 for HEK293 cells to IC50 for Plasmodium falciparum 3D7; assay type: toxicity; settings: human, read-out: Ratio CC50/IC50
Plasmodium falciparum [17] = experiment: (§5) Reversible inhibition of Plasmodium falciparum C-terminal His6-tagged M17 aminopeptidase (85 to 605 residues) expressed in Escherichia coli BL21(DE3) assessed as enzyme activity recovery at 150 uM preincubated followed by compound washout for 7 hrs and subsequent L-leucine-7-amido-4-methylcoumarin substrate addition by fluorescence assay relative to control; set-up: scale not given: the % may be the effect or the level left
Procedure, shortened: (§6)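 Pf-M17 (20 μM) was incubated overnight at 4 °C with 150 μM compound, 150 μM bestatin, 2 mM EDTA, or buffer (50 mM HEPES pH 8, 300 mM NaCl). It was then washed by repeated 10-fold concentration/dilution for up to 7 h, incubated 10 min in 1 mM MnCl2, 100 mM Tris pH 8.0, given 25 μM Leu-AMC (final), and fluorescence followed for 30 min.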

Plasmodium falciparum [18] = experiment: as §5, with “for 5” for “for 7”, “assay” for “assay relative to control”
Procedure, shortened: as §6

Sequence of Matrix metalloproteinase-9 (P14780 whole entry): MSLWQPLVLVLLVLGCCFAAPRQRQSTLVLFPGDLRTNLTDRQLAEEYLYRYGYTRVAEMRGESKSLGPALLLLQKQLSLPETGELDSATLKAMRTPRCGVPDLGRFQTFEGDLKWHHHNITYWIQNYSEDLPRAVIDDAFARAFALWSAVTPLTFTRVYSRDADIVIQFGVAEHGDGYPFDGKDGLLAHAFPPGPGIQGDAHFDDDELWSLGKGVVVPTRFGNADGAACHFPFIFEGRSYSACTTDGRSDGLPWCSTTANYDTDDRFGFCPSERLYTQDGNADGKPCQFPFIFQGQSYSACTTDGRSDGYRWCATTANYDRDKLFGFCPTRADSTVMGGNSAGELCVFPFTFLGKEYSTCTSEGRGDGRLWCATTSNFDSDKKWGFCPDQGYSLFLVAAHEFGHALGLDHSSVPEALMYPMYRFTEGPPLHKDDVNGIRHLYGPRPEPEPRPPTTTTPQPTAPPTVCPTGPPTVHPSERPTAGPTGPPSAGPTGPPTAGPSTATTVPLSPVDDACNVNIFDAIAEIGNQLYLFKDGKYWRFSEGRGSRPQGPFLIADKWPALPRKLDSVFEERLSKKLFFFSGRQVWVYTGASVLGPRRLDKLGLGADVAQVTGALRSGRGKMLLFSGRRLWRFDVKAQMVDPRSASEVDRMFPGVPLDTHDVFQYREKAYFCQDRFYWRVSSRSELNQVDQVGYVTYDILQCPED
Sequence of Neutrophil collagenase (Homo sapiens) (P22894 101-467 limits assumed): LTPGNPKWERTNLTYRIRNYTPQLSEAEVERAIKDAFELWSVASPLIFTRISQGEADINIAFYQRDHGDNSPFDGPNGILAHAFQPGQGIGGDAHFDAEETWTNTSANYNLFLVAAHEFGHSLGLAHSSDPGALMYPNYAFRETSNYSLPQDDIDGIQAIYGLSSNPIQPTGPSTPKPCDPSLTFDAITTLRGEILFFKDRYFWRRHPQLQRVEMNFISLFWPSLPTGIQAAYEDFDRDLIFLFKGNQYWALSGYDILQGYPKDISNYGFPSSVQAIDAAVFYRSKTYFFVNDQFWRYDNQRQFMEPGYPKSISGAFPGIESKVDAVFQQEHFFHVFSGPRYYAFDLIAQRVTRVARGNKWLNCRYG
Sequence of Aminopeptidase N (P15144 whole entry): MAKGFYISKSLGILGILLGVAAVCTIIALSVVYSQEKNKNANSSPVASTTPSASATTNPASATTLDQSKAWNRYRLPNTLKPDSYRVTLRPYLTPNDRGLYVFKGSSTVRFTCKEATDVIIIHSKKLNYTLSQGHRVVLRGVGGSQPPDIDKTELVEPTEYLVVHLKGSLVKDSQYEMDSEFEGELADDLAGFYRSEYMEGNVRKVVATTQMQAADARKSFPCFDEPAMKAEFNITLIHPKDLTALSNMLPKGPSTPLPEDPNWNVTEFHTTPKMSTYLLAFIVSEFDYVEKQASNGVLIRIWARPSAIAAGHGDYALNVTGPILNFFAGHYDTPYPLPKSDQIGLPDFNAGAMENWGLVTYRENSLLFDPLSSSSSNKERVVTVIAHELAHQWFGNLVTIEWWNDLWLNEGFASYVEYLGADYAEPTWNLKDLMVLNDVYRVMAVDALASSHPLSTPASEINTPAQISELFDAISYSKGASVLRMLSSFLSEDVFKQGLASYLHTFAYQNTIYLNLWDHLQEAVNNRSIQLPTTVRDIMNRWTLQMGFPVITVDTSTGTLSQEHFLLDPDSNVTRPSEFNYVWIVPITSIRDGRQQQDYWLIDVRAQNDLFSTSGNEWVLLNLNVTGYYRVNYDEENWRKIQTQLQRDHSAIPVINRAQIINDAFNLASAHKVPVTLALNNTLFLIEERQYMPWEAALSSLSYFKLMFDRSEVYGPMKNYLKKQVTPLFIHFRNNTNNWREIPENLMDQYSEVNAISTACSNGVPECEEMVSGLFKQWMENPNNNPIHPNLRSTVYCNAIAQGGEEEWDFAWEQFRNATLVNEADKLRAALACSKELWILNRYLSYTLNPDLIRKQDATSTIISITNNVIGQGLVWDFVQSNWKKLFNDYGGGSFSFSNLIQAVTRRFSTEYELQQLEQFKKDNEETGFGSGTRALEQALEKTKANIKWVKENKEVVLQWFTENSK
Sequence of 72 kDa type IV collagenase (P08253 whole entry): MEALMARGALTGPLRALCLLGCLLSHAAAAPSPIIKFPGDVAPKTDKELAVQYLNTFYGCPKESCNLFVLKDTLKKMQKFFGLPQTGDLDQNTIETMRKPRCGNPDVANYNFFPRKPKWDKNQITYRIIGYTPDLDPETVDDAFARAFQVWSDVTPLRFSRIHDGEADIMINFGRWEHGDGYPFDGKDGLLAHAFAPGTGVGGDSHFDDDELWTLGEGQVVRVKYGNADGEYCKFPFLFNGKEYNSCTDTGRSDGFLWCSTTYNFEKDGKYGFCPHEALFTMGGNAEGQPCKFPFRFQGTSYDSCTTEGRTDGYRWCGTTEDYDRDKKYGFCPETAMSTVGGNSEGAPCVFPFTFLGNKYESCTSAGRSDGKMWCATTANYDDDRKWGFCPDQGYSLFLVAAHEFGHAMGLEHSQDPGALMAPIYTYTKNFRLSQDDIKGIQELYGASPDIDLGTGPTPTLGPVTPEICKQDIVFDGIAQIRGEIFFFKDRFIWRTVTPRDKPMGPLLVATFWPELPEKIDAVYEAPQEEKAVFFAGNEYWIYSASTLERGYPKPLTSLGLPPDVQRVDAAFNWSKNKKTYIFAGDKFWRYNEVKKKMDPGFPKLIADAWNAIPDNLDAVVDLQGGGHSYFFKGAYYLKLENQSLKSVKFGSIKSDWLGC

For CC(C)(C)CC(=O)NC(C(=O)NO)c1ccc(-c2cc(F)c(F)c(F)c2)cc1 (centres undefined), the inhibition [1] was “inactive”, the inhibition [2] was “Active” and the CC50 at 72 h [3] was ≥ 20 µM. For the same compound, the inhibition [4] was “Active”, the Ki [5] was 0.00639 µM and the Ki [6] was 0.0036 µM. The Ratio Ki [7] was 42.1, the Ki (Aminopeptidase N) was 0.3 µM and the IC50 [8] was 17 µM. The inhibition at 72 h, 10 µM [9] was 4.8%, the inhibition at 72 h, 40 µM [10] was 98.4% and the IC50 [11] was > 1000 µM. The IC50 (Plasmodium falciparum [12]) was 0.0146 µM, the IC50 (Plasmodium falciparum [13]) was 0.0138 µM and the Ki [14] was 0.101 µM. For the same compound, the Ki [15] was 0.269 µM and the selectivity ratio [16] was ≥ 1370.

O=C(NO)C(NC(=O)C12CC3CC(CC(C3)C1)C2)c1ccc(-c2cc(F)c(F)c(F)c2)cc1 (centres undefined) gave an Activity (Plasmodium falciparum [17]) of 20%, a Ki [5] of 0.122 µM and a Ki [6] of 0.0186 µM. For the same compound, the Ratio Ki [7] was 1.1, the inhibition (Plasmodium falciparum [18]) was “Active” and the inhibition at 72 h, 10 µM [9] was 2.1%. For the same compound, the inhibition at 72 h, 40 µM [10] was 42.9%, the IC50 (Plasmodium falciparum [12]) was 0.357 µM and the IC50 (Plasmodium falciparum [13]) was 0.313 µM. For the same compound, the Ki [14] was 0.0289 µM, the Ki [15] was 0.137 µM and the selectivity ratio [16] was ≥ 56.
